# Bioassay records: PubChem, The Scripps Research Institute Molecular Screening Center
# SIAE primary – inhibitors of human sialic acid acetylesterase SIAE | SIAE FP-Rh probe binding, fluorescence polarization | inhibition, % at 9.66 µM | 370,000 compounds, 0.69% hits | AID 1053197;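 active = inhibition above a cutoff: mean of compounds within the control limits plus 3 SD of those, cut at about 17% in these data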;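 note: 0% = plate median of compound wells and 100% = probe without SIAE protein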
# Target sequence (Q9HAT2 whole entry, looked up): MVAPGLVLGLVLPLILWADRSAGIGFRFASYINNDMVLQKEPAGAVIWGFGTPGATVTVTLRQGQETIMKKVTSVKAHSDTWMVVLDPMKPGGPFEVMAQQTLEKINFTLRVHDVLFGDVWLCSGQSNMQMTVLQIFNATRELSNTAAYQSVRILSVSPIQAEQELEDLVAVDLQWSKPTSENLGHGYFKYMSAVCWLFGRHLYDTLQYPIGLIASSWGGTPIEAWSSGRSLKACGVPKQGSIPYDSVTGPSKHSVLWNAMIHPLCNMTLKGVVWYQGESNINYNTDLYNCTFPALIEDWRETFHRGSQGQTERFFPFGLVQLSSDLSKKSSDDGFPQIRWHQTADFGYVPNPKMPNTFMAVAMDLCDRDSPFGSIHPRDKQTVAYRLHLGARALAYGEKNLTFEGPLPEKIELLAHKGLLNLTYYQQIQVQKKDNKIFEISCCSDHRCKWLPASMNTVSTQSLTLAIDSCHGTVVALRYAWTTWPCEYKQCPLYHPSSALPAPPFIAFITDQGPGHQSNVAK
# PRMT1 inh – inhibitors of human PRMT1 | Q99873 | recombinant PRMT1, activity-based probe fluorescence polarization | inhibition, % at 2.79 µM | 370,000 compounds, 1.3% hits;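 active = inhibition above about 21% made by adding two undisclosed values, limit read from the data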
# rCAG RNA binder – molecules binding r(CAG) RNA repeats. r(CAG) RNA repeat, TO-PRO-1 dye displacement fluorescence. inhibition, % at 3 µM. 370,000 compounds, 1.3% hits;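 active = inhibition above the plate cutoff, the mean of all test compounds on that plate plus 3 SD, cut at about 35% in these data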;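 note: 0% = DMSO alone and 100% = 100 µM mitoxantrone as full dye displacement; higher means more dye released from RNA so lower well fluorescence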
# mABHD4 FP – ABHD4 (mouse) inhibition, primary FP screen | Q8VD66 | purified mABHD4, FP-Rh probe fluorescence polarization | 370,000 compounds, 0.54% hits | inhibition, % at 8.92 µM;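 active = inhibition exceeding the mean over every tested compound plus 3 SD, cut at about 30% in these data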;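 note: 0% = plate median of compound wells and 100% = S159A mutant with DMSO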
#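 assay system = mABHD4 protein | compound dosing = single nominal dose of 8.92 µM, 0.89% DMSO final | read-out basis = percent inhibition of probe binding, normalized to plate controls | schedule = Enzyme–compound pre-incubation 45 min, then probe 60 min, both 25 °C | detection = fluorescence polarization, excitation 525 nm, emission 598 nm, BODIPY TMR filters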
# TCR-CD3 inh – blocks the human TCR-CD3 interaction. 360,000 compounds, 0.37% hits. AID 651800. inhibition, % at 9.4 µM. TAMRA-labeled TCR probe fluorescence, biochemical; in the data active = inhibition above about 19%;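 note: recombinant mutant TCR 2C K166C tagged with TAMRA read by polarization; 0% = receptor in buffer alone and 100% = receptor with positive control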
# rCAG binder conf – r(CAG) RNA repeat binding, confirmation | TO-PRO-1 dye displacement fluorescence | shares compounds with rCAG RNA binder | inhibition, % at 3 µM | 4,300 compounds, 70% hits;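 active = inhibition above a per-plate cutoff, the mean inhibition of sample wells plus 3 SD, cut at about 35% in these data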;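 note: loss of TO-PRO-1 fluorescence as compound displaces dye from 1x1 AA loop RNA; 0% = DMSO only wells and 100% = 100 µM mitoxantrone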
# DNA CAG counter – disrupts DNA CAG TO-PRO-1 complex, flagging rCAG hits; shares compounds with rCAG RNA binder; d(CAG) DNA oligo TO-PRO-1 dye displacement, fluorescence; inhibition, % at 3 µM; 4,300 compounds, 94% hits; AID 652068;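 active = inhibition above its plate's cutoff, the mean test-well inhibition plus 3 SD, cut at about 4.8% in these data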;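 note: 0% = DNA dye mix with DMSO and 100% = 100 µM mitoxantrone; hits displace the dye from DNA and so lower well fluorescence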
# An asterisk follows results filed as active; . = no result shown. Sampled rows, rich in hits. Any-hit rate of the full collection: about 3.3%.
SMILES,SIAE primary,PRMT1 inh,rCAG RNA binder,mABHD4 FP,TCR-CD3 inh,rCAG binder conf,DNA CAG counter
COc1ccc(C(=O)N2CCN(c3ccc(N4CCOCC4)nn3)CC2)cc1OC,0,1,-4,0,-2,.,.
O=C(O)c1ccc(Cl)c(S(=O)(=O)N2CCC(Cc3ccccc3)CC2)c1,-4,1,62*,0,5,45*,13*
O=C1CS(=O)(=O)N(Cc2ccc(F)cc2)c2ccccc21,7,-1,41*,-20,1,7,4.5*
O=C(O)CN1C(=O)/C(=C\c2cccc(OCc3ccc(Cl)cc3)c2)SC1=S,-7,7,78*,-25,5,91*,64*
Cc1ccc(S(=O)(=O)N2[C@@H](c3ccc(C#N)cc3)C(C(=O)O)=C[C@H]2CC2CCCC2)cc1,-9,0,69*,-1,1,59*,25*
Cc1ccc(OCCSc2nc3ccccc3n2CC(=O)O)c(C(C)C)c1,-1,0,38*,2,9,41*,9.8*
Cc1ccc(NC(=O)CN2C(=O)N/C(=C/c3ccccc3OCc3cccc(C(=O)O)c3)C2=O)cc1,-36,-1,76*,-15,-4,63*,27*
N#CC(/C(=N/S(=O)(=O)c1cccs1)c1ccccc1)c1nc2ccccc2[nH]1 (stereo unspecified),2,-2,42*,1,2,23,4
O=C(O)C(Cc1ccccc1)N1C(=O)CCC1=O (stereo unspecified),-10,-1,3,1,2,.,.
COC(=O)C1CN(Cc2ccc(Cl)cc2)CCS(=O)(=O)N1Cc1cn(Cc2ccc(C)cc2)nn1 (stereo unspecified),0,-1,2,-3,.,.,.
O=C(c1cccc(-n2cccc2)c1)N1CCN(S(=O)(=O)c2ccccc2Br)CC1,-6,0,-3,-6,6,.,.
CCc1ccc(NC(=O)/C(C#N)=C/c2cn(CC(=O)O)c3ccccc23)cc1,3,1,36*,0,-7,21,5.9*
O=C(O)c1ccc(CNS(=O)(=O)c2ccc(Oc3ccccc3Cl)cc2)cc1,-4,-2,39*,-26,-6,28,6.6*
CC(=O)Nc1ccc(N(C)C)cc1[N+](=O)[O-],7,1,3,4,0,.,.
CCOc1ccc(NC(=O)c2ccccc2NS(=O)(=O)c2ccc(F)cc2)c([N+](=O)[O-])c1,-3,-3,72*,-7,6,73*,36*
CCC1Oc2ccccc2N(CC(=O)N2CCOCC2)C1=O (stereo unspecified),-5,2,1,1,7,.,.
O=C(O)c1ccccc1-c1ccccc1C(=O)Nc1cccc(-c2nc3ccccc3o2)c1,-20,3,65*,-30,0,60*,22*
CC1(C(=O)NS(=O)(=O)c2ccc(Cl)cc2)CCN1C(=O)Cc1ccccc1Cl (stereo unspecified),-4,-3,14,1,2,.,.
CCOC(=O)c1cccc(NC(=O)CN(C)S(=O)(=O)c2ccc(Cl)s2)c1,0,-1,2,-9,.,.,.
CCCCC(=O)Nc1nc(C)c(-c2csc(Nc3cc(Cl)ccc3OC)n2)s1,6,2,45*,0,-6,23,13*
COc1cccc(C(=O)NCC(=O)OCC(=O)Nc2ncc(Cl)cc2Cl)c1,-2,-1,8,4,4,.,.
COc1ccc(OC)c(S(=O)(=O)N2CCCC(C(=O)Nc3c(C)n(C)n(-c4ccccc4)c3=O)C2)c1 (stereo unspecified),-2,-5,-2,0,.,.,.
Cc1ccc(/C=C2\SC(=S)N(C3CCS(=O)(=O)C3)C2=O)cc1 (stereo unspecified),-4,10,2,-7,-8,.,.
COC(=O)[C@H]1C[C@@]2(N3CCCCC3)c3ccccc3N[C@H]2N1S(=O)(=O)c1ccc([N+](=O)[O-])cc1,1,5,7,8,.,.,.
FC(F)(F)c1ccccc1Cc1c(-c2ccc(Cl)cc2)nc2ccc(Cl)cn12,-17,4,50*,-9,7,32,7.7*
SMILES,SIAE primary,PRMT1 inh,rCAG RNA binder,mABHD4 FP,TCR-CD3 inh,rCAG binder conf,DNA CAG counter
COc1ccc(/C=C2\Oc3cc(OCC(=O)N4CCC(C(=O)O)CC4)ccc3C2=O)c(OC)c1OC,3,-3,22,-22,15,.,.
COc1cc(/C=N/NS(=O)(=O)c2ccc(C)cc2)ccc1OCc1cccc(C(=O)O)c1,0,1,24,-7,8,.,.
Nc1c(/C=C2\C=Nc3ccccc32)c(=O)nc2sc(CC(=O)N3CCOCC3)nn12,-2,-5,48*,10,10,31,8.7*
COc1cc(C(=O)NCc2ccco2)cc(OC)c1OC,8,-1,-2,3,5,.,.
COc1ccc(Cl)cc1C(=O)NNC(=O)C1COc2ccccc2O1 (stereo unspecified),4,-3,3,-3,5,.,.
Cc1ccc(C(=O)O)cc1NC(=S)NC(=O)C(c1ccccc1)c1ccccc1,-8,-3,58*,-14,2,38*,10*
CCCc1cc(-c2n[nH]c(C)c2-c2ccc(C(=O)OCC)o2)c(O)cc1O,10,3,6,16,-2,.,.
COc1cccc(CN[C@@H]2CC[C@@]34CCCN3C(=O)CCC[C@H]4C2)c1,0,3,.,4,.,.,.
Cc1ccc(-n2c(C)cc(C(=O)NS(=O)(=O)c3ccc(C)cc3)c2C)cc1,-3,3,40*,6,4,27,9.7*
O=C(CCCN1C(=O)/C(=C\c2ccccc2)SC1=S)Nc1ccc(O)cc1C(=O)O,7,6,80*,5,5,68*,32*
O=C(O)c1ccccc1NS(=O)(=O)c1ccc(NN=Cc2cccc(Cl)c2)c([N+](=O)[O-])c1,-2,1,59*,19,4,90*,68*
CSCCCNc1nc(C)nc2c1nnn2Cc1ccccc1,6,-5,1,-5,.,.,.
O=[N+]([O-])c1ccc(S(=O)(=O)Nc2nnc(C3CCCCC3)s2)cc1,1,-2,47*,-4,-4,34,8.3*
CC(=O)Nc1ccc(N=Cc2c(O)c(C(=O)Nc3ccccc3)cc3ccccc23)cc1,7,6,13,-6,2,.,.
Cc1ccc(S(=O)(=O)N2CCCC2c2cccc3[nH]cc(C)c23)cc1 (stereo unspecified),-2,1,3,1,.,.,.
COc1cc2c(cc1OC)/C(=C/C#N)NC(C)(C)C2,7,1,-1,5,7,.,.
